This note sets out measurements from ChEMBL document CHEMBL1671843, “Synthesis and SAR of Thiazolylmethylphenyl Glucoside as Novel C-Aryl Glucoside SGLT2 Inhibitors” (ACS Med Chem Lett, 2011).

Series [1] concerns Rattus norvegicus. Briefly: Antidiabetic activity in Sprague-Dawley rat assessed as increase of urine volume at 10 mg/kg, po relative to control. The format is functional. The gist of the method:
(§1)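 Normal Sprague-Dawley rats given a single oral dose (1 or 10 mg/kg) against vehicle controls. Urinary glucose excretion and urine volume were measured and expressed as fold over vehicle. Data are means ± SEM, compared to vehicle by one-way ANOVA with Dunnett's post hoc test.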

Series [2] can be described thus: Oral bioavailability in Sprague-Dawley rat at 5 mg/kg. The class given is ADME, organism-based. Conditions: in vivo. The gist of the method: (§2)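 Male Sprague-Dawley rats dosed orally at 5 mg/kg. Measured Cmax with time to Cmax, elimination half-life and oral bioavailability (F).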
For series [3], the system named is Rattus norvegicus. Briefly: Antidiabetic activity in Sprague-Dawley rat assessed as increase of urinary glucose excretion at 10 mg/kg, po relative to control. The class given is functional, Urine. The gist of the method: (§3)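 Normal Sprague-Dawley rats received a single oral dose of 1 or 10 mg/kg. Urinary glucose excretion was measured and expressed as fold elevation in glucose disposal over vehicle-treated controls. Values are means ± SEM, compared with vehicle by one-way ANOVA with Dunnett's post hoc test. Urine volume was also recorded.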

Series [4] deals with Rattus norvegicus. Briefly: Antidiabetic activity in Sprague-Dawley rat assessed as increase of urinary glucose excretion at 1 mg/kg, po relative to control. The class given is functional, Urine. In a few lines: as §3
Series [5] has as its target T1, Sodium/glucose cotransporter 2 (Homo sapiens, UniProt P31639).
T1 sequence (P31639 whole entry): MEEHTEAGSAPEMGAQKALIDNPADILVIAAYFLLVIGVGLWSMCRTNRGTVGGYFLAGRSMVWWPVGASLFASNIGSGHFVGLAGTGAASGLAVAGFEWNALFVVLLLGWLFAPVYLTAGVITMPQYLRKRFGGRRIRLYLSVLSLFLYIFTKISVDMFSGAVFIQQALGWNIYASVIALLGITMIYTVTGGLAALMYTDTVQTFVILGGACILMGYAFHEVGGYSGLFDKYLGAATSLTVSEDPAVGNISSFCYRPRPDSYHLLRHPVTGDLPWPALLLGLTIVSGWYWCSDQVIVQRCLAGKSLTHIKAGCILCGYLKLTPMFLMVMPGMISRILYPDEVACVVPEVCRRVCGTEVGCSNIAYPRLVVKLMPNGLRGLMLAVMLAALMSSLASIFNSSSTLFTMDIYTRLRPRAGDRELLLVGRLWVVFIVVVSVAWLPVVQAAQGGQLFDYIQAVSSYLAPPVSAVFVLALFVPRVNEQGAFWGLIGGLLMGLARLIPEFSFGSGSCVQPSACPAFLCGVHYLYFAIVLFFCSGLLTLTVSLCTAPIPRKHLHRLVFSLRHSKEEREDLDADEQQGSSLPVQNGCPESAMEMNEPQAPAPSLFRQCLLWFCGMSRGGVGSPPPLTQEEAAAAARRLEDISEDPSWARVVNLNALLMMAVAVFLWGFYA
As to the kind of experiment: Inhibition of human SGLT2 expressed in CHO cells assessed as [14C]-alpha-methyl-D-glucopyranoside uptake after 2 hrs by liquid scintillation counting. The class given is cell-based. The gist of the method:
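Sodium-dependent glucose transport assay against hSGLT2. IC50 was fitted by nonlinear regression. Values are from single determinations.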

Series [6] has as its system Rattus norvegicus. Briefly: Antidiabetic activity in Sprague-Dawley rat assessed as increase of glucose disposal at 1 mg/kg, po relative to control. The class given is functional. In a few lines: as §1
Series [7] can be described thus: Cmax in Sprague-Dawley rat at 5 mg/kg, po after 0.38 hrs. The class given is ADME, organism-based. Further details: dose 5 mg/kg, route oral. Conditions: in vivo. In a few lines:
as §2

Series [8] has as its system Rattus norvegicus. As to the kind of experiment: Antidiabetic activity in Sprague-Dawley rat assessed as increase of urine volume at 1 mg/kg, po relative to control. The format is functional. In a few lines:
as §1

The nature of series [9]: Elimination half life in Sprague-Dawley rat at 5 mg/kg, po. The format is ADME, organism-based. Further details: dose 5 mg/kg, route oral. Conditions: in vivo. In a few lines:
as §2

The subject of series [10] is Rattus norvegicus. As to the kind of experiment: Antidiabetic activity in Sprague-Dawley rat assessed as increase of glucose disposal at 10 mg/kg, po relative to control. The class given is functional. The gist of the method:
as §1

On to `OC[C@H]1O[C@@H](c2ccc(Cl)c(Cc3ncc(-c4ccco4)s3)c2)[C@H](O)[C@@H](O)[C@@H]1O`, for which the “fold change (FC)” value with Rattus norvegicus [1] is reported as 3.7; with Rattus norvegicus [3] it was 700; in the series with Rattus norvegicus [4] it was 230. This compound gave a bioavailability in series [2] of 20.6%. Also, the IC50 in series [5] amounted to 0.72 nM.

In the case of `CCCCCCCc1cnc(Cc2cc([C@@H]3O[C@H](CO)[C@@H](O)[C@H](O)[C@H]3O)ccc2Cl)s1`, in series [5], the IC50 was 12.4 nM.

On to `CCCCOc1cnc(Cc2cc([C@@H]3O[C@H](CO)[C@@H](O)[C@H](O)[C@H]3O)ccc2Cl)s1`, for which the IC50 in series [5] was found to be 19.6 nM.

Regarding `OC[C@H]1O[C@@H](c2ccc(Cl)c(Cc3ncc(-c4ccccc4)s3)c2)[C@H](O)[C@@H](O)[C@@H]1O`, in [5], the IC50 stood at 13.3 nM.

For the compound `OC[C@H]1O[C@@H](c2ccc(Cl)c(Cc3ncc(-c4ccc(-c5ccccc5)cc4)s3)c2)[C@H](O)[C@@H](O)[C@@H]1O`, in series [5], the IC50 is 9.31 nM.

`OC[C@H]1O[C@@H](c2ccc(Cl)c(Cc3ncc(-c4ccoc4)s3)c2)[C@H](O)[C@@H](O)[C@@H]1O`: in series [5], the IC50 turned out to be 1.57 nM.

Regarding `OC[C@H]1O[C@@H](c2ccc(Cl)c(Cc3ncc(-c4cccs4)s3)c2)[C@H](O)[C@@H](O)[C@@H]1O`, the IC50 in series [5] stood at 1.14 nM.

`OC[C@H]1O[C@@H](c2ccc(Cl)c(Cc3ncc(-c4ccsc4)s3)c2)[C@H](O)[C@@H](O)[C@@H]1O`: the “fold change (FC)” value in the series with Rattus norvegicus [6] is recorded as 160; in the series with Rattus norvegicus [1], 4.2; with Rattus norvegicus [8] it was 2.5; in the series on Rattus norvegicus [10], 730. For the same compound, the bioavailability in series [2] amounted to 15%. In series [7], this compound had a Cmax of 1540 ng/mL. The compound further gave a half-life in series [9] of 2.51 h. The IC50 in [5] was 0.772 nM.

In the case of `OC[C@H]1O[C@@H](c2ccc(Cl)c(Cc3ncc(-c4nccs4)s3)c2)[C@H](O)[C@@H](O)[C@@H]1O`, the IC50 in series [5] came to 3.13 nM.

`O=C(O)c1cnc(Cc2cc([C@@H]3O[C@H](CO)[C@@H](O)[C@H](O)[C@H]3O)ccc2Cl)s1`: the IC50 in [5] is greater than 10000 nM.

As for `OC[C@H]1O[C@@H](c2ccc(Br)c(Cc3ncc(-c4ccsc4)s3)c2)[C@H](O)[C@@H](O)[C@@H]1O`, the IC50 in series [5] stood at 6.36 nM.

Regarding `OC[C@H]1O[C@@H](c2ccc(F)c(Cc3ncc(-c4ccsc4)s3)c2)[C@H](O)[C@@H](O)[C@@H]1O`, the IC50 in series [5] came to 7.36 nM.

For the compound `OC[C@H]1O[C@@H](c2ccc(C(F)(F)F)c(Cc3ncc(-c4ccsc4)s3)c2)[C@H](O)[C@@H](O)[C@@H]1O`, the IC50 in series [5] is 14.6 nM.

Consider `N#Cc1ccc([C@@H]2O[C@H](CO)[C@@H](O)[C@H](O)[C@H]2O)cc1Cc1ncc(-c2ccsc2)s1`, for which the IC50 in [5] turned out to be 140 nM.

As to `OC[C@H]1O[C@@H](c2ccc(Cl)c(Cc3cnc(-c4ccsc4)s3)c2)[C@H](O)[C@@H](O)[C@@H]1O`, the IC50 in [5] was determined as 1.11 nM.

With `CCOc1ccc(Cc2cc([C@@H]3O[C@H](CO)[C@@H](O)[C@H](O)[C@H]3O)ccc2Cl)cc1` [DAPAGLIFLOZIN], the bioavailability in series [2] stood at 88%. The “fold change (FC)” value with Rattus norvegicus [8] is reported as 5.7.
